# Measured values as given in article PMC2682635 (Psychopharmacology, 2009).
# Where “and” joins values, the source holds several entries; their conditions need not be identical. Identical values can stand only once. Entries after “also recorded” stand apart in the source; their conditions may differ. Like-named read-outs stand apart in the source and are kept apart here.
# Columns and labels:
# baboons [1] = experiment: Food-maintained operant behavior procedure; type: in vivo, Papio anubis; conditions: for Time food-maintained behavior was suppressed after administration: high doses
# Procedure, shortened: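 Test compound or vehicle was diluted in water to 150 ml total and infused intragastrically. Sessions started at 9:00 am right after dosing. Food pellets were available 20 h/day on a fixed-ratio schedule via a Lindsley operandum. Pellets earned were counted in ten 2-h bins up to 20 h. Analysis was repeated-measures two-way ANOVA (dose × time), p<0.05.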
# in vivo = conditions: plasma, po
# [2] = baboon
# [3] = humans, 25 mg/kg 1,4-BD; ref Thai et al. 2006; cited from earlier work
# [4] = humans, 25 mg/kg 1,4-BD; ref Thai et al. 2006; cited from earlier work; remark: listed apart in the source
# rhesus monkeys = conditions: food-maintained operant procedure; ref McMahon et al. 2003; cited from earlier work
# baboons [5] = experiment: 30-min continuous behavioral observation session; type: in vivo, Papio anubis
# baboons [6] = experiment: Paper and pencil behavioral checklists; type: in vivo, Papio anubis; conditions: for Return to baseline for all observed behavioral effects, time postadministration: baboon (Papio anubis), in vivo, oral
# baboons [7] = experiment: Fine-motor task; type: in vivo, Papio anubis; conditions: for Duration to complete the fine-motor task compared to vehicle: across 30, 60 and 120 min
# [8] = 180 mg/kg, 2 h after administration, p<0.001
# [9] = 180 mg/kg, 4 h after administration
# [10] = 180 mg/kg, 60 to 90 min after drug
# [11] = 240 mg/kg, 60 to 90 min after drug
# [12] = 100 mg/kg, 60 to 90 min after drug
smiles,measurement,setting,value
"OCCCCO [1,4-BD, 1,4-butanediol]",Food-maintained behavior compared to vehicle,"baboons [1]; 56 mg/kg, 4 h after administration, p<0.05",increases
same,Food-maintained behavior compared to vehicle,baboons [1]; [8],decreased
same,Food-maintained behavior compared to vehicle,baboons [1]; [9],decreased
same,Food-maintained behavior compared to vehicle,"baboons [1]; 240 mg/kg, 2 h postadministration, p<0.001",decreased
same,Food-maintained behavior compared to vehicle,"baboons [1]; 240 mg/kg, 4 h postadministration, p<0.05",decreased
same,Time food-maintained behavior was suppressed after administration,baboons [1],4 h
same,AUC,"in vivo; monkey, 32 mg/kg",33.4 µM·h
same,Cmax,"in vivo; monkey, 32 mg/kg",5.3 to 7.7 µM
same,half-life,"in vivo; monkey, 32 mg/kg",248 min
same,AUC,"in vivo; monkey, 100 mg/kg",612 µM·h
same,Cmax,"in vivo; monkey, 100 mg/kg",47.8 to 590 µM
same,half-life,"in vivo; monkey, 100 mg/kg",35.3 min
same,AUC,"in vivo; monkey, 180 mg/kg",942 µM·h
same,Cmax,"in vivo; monkey, 180 mg/kg",289 to 1100 µM
same,half-life,"in vivo; monkey, 180 mg/kg",42.7 min
same,Tmax,in vivo,30 min
same,half-life,in vivo; 100 mg/kg,< 60 min
same,half-life,in vivo; 180 mg/kg,< 60 min
same,"Maximum concentrations of 1,4-BD (range)","[2]; 32 mg/kg 1,4-BD",0.48 to 0.69 µg/mL
same,"T1/2 for GHB in plasma relative to T1/2 of 1,4-BD (fold longer)","[2]; 100 mg/kg 1,4-BD",five
same,"T1/2 for GHB in plasma relative to T1/2 of 1,4-BD (fold longer)","[2]; 180 mg/kg 1,4-BD",sevenfold
same,"Maximum concentration of GHB, range",[3],22.2−85.7 μg/ml
same,Mean maximum concentration of GHB,[3],45.6 µg/mL
same,"Maximum concentration of 1,4-BD, range",[4],0.33−14.4 μg/ml
same,"Mean maximum concentration of 1,4-BD",[4],3.84 µg/mL
same,Time after administration at which response rate was decreased,rhesus monkeys,150 min
same,Frequency of scratch/groom compared to vehicle,"baboons [5]; 56 mg/kg, 60 to 90 min after drug",increased
same,Frequency of ataxia compared to vehicle,baboons [5]; [10],significantly increased
same,Frequency of scratch/groom compared to vehicle,baboons [5]; [10],increased
same,Frequency of tremor/jerks compared to vehicle,baboons [5]; [10],significantly increased
same,Frequency of vomit/retch compared to vehicle,baboons [5]; [10],significantly increased
same,Duration of lip droop compared to vehicle,baboons [5]; [11],significantly increased
same,Frequency of ataxia compared to vehicle,baboons [5]; [11],significantly increased
same,Frequency of tremor/jerks compared to vehicle,baboons [5]; [11],significantly increased
same,Frequency of vomit/retch compared to vehicle,baboons [5]; [11],significantly increased
same,Time lying down compared to vehicle,baboons [5]; [11],significantly increased
same,"Duration of effects in ≥50% of subjects, ataxia",baboons [6]; 180 mg/kg IG,4.0 h
same,"Duration of effects in ≥50% of subjects, lip droop",baboons [6]; 180 mg/kg IG,2.5 h
same,"Duration of effects in ≥50% of subjects, tremor/jerk",baboons [6]; 180 mg/kg IG,5.0 h
same,"Duration of effects in ≥50% of subjects, vomit",baboons [6]; 180 mg/kg IG,2.5 h
same,"Number of subjects at maximal effect, ataxia",baboons [6]; 180 mg/kg IG,4/4
same,"Number of subjects at maximal effect, lip droop",baboons [6]; 180 mg/kg IG,2/4
same,"Number of subjects at maximal effect, tremor/jerk",baboons [6]; 180 mg/kg IG,4/4
same,"Number of subjects at maximal effect, vomit",baboons [6]; 180 mg/kg IG,3/4
same,"Recovery of baseline (100% of subjects), ataxia",baboons [6]; 180 mg/kg IG,7.0 h
same,"Recovery of baseline (100% of subjects), lip droop",baboons [6]; 180 mg/kg IG,4.0 h
same,"Recovery of baseline (100% of subjects), tremor/jerk",baboons [6]; 180 mg/kg IG,7.5 h
same,"Recovery of baseline (100% of subjects), vomit",baboons [6]; 180 mg/kg IG,7.5 h
same,"Time to maximal effects, ataxia",baboons [6]; 180 mg/kg IG,2.0 h
same,"Time to maximal effects, lip droop",baboons [6]; 180 mg/kg IG,2 h and 2.0 h
same,"Time to maximal effects, tremor/jerk",baboons [6]; 180 mg/kg IG,1.0 h
same,"Time to maximal effects, vomit",baboons [6]; 180 mg/kg IG,2.5 h
same,"Duration of effects in ≥50% of subjects, ataxia",baboons [6]; 240 mg/kg IG,4.0 h
same,"Duration of effects in ≥50% of subjects, lip droop",baboons [6]; 240 mg/kg IG,3.5 h
same,"Duration of effects in ≥50% of subjects, tremor/jerk",baboons [6]; 240 mg/kg IG,6.0 h
same,"Duration of effects in ≥50% of subjects, vomit",baboons [6]; 240 mg/kg IG,1.0 h
same,"Number of subjects at maximal effect, ataxia",baboons [6]; 240 mg/kg IG,4/4
same,"Number of subjects at maximal effect, lip droop",baboons [6]; 240 mg/kg IG,3/4
same,"Number of subjects at maximal effect, tremor/jerk",baboons [6]; 240 mg/kg IG,4/4
same,"Number of subjects at maximal effect, vomit",baboons [6]; 240 mg/kg IG,3/4
same,"Recovery of baseline (100% of subjects), ataxia",baboons [6]; 240 mg/kg IG,6.0 h
same,"Recovery of baseline (100% of subjects), lip droop",baboons [6]; 240 mg/kg IG,5.0 h
same,"Recovery of baseline (100% of subjects), tremor/jerk",baboons [6]; 240 mg/kg IG,8.0 h
same,"Recovery of baseline (100% of subjects), vomit",baboons [6]; 240 mg/kg IG,7.5 h
same,"Time to maximal effects, ataxia",baboons [6]; 240 mg/kg IG,2.0 h
same,"Time to maximal effects, lip droop",baboons [6]; 240 mg/kg IG,1−2 h and 1 h and 1.0 h
same,"Time to maximal effects, tremor/jerk",baboons [6]; 240 mg/kg IG,2.0 h
same,"Time to maximal effects, vomit",baboons [6]; 240 mg/kg IG,1.0 h
same,Time at which lip droop continued in half of the subjects,baboons [6]; 180 and 240 mg/kg,2.5−3.5 h
same,Time postadministration by which lip droop was no longer observed,baboons [6]; 180 and 240 mg/kg,≤ 5 h
same,"Return to baseline for all observed behavioral effects, time postadministration",baboons [6],7−8 h
same,Duration to complete the fine-motor task,"baboons [7]; 180 mg/kg, 60 min postadministration, p<0.001",significantly increased
same,Duration to complete the fine-motor task,"baboons [7]; 180 mg/kg, 120 min postadministration, p<0.001",significantly increased
same,Completion of the fine-motor task,baboons [7]; 240 mg/kg,all subjects failed to complete the task within the maximum time of 120 s
same,Duration to complete the fine-motor task,"baboons [7]; 240 mg/kg, 120 min postadministration, p<0.001",significantly increased
same,Duration to complete the fine-motor task,"baboons [7]; any dose, 30-min postadministration",did not alter
"O=C1CCCO1 [GBL, Gamma-butyrolactone]",Food-maintained behavior compared to vehicle,"baboons [1]; 100 mg/kg, 2 h after administration, p<0.001",decreased
same,Food-maintained behavior compared to vehicle,baboons [1]; [8],decreased
same,Food-maintained behavior compared to vehicle,baboons [1]; [9],decreased
same,Food-maintained behavior,"baboons [1]; 240 mg/kg, one subject (HA), data not shown",suppressed over the entire 20 h
same,Increase of food-maintained behavior,baboons [1]; all doses tested,none of the doses increased
same,Time food-maintained behavior was suppressed after administration,baboons [1],4 h
same,Time after administration at which response rate was decreased,rhesus monkeys,90 min
same,Duration of lip droop compared to vehicle,baboons [5]; [12],significantly increased
same,Frequency of ataxia compared to vehicle,baboons [5]; [12],significantly increased
same,Frequency of scratch/groom compared to vehicle,baboons [5]; [12],significantly increased
same,Frequency of tremor/jerks compared to vehicle,baboons [5]; [12],significantly increased
same,Duration of lip droop compared to vehicle,baboons [5]; [10],significantly higher
same,Duration of lying down compared to vehicle,baboons [5]; [10],increased
same,Frequency of ataxia compared to vehicle,baboons [5]; [10],significantly higher
same,Frequency of scratch/groom compared to vehicle,baboons [5]; [10],decreased
same,Frequency of tremor/jerks compared to vehicle,baboons [5]; [10],significantly higher
same,Frequency of vomit/retch compared to vehicle,baboons [5]; [10],increased
same,Observed effects of the high dose,"baboons [5]; 240 mg/kg, once in one subject (HA), data not shown","resulted in convulsions; also recorded: vomit/retch, ataxia, tremor/jerks, sedation/anesthesia, and seizures; also recorded: both seizures and catalepsy"
same,"Time to maximal effect, ataxia",baboons [6]; 100 mg/kg,30 min
same,"Time to maximal effect, tremor/jerks",baboons [6]; 100 mg/kg,30 min
same,"Duration of effects in ≥50% of subjects, ataxia",baboons [6]; 100 mg/kg IG,1.0 h
same,"Duration of effects in ≥50% of subjects, lip droop",baboons [6]; 100 mg/kg IG,2.0 h
same,"Duration of effects in ≥50% of subjects, vomit",baboons [6]; 100 mg/kg IG,1.0 h
same,"Number of subjects at maximal effect, ataxia",baboons [6]; 100 mg/kg IG,3/4
same,"Number of subjects at maximal effect, lip droop",baboons [6]; 100 mg/kg IG,3/4
same,"Number of subjects at maximal effect, tremor/jerk",baboons [6]; 100 mg/kg IG,1/4
same,"Number of subjects at maximal effect, vomit",baboons [6]; 100 mg/kg IG,2/4
same,"Recovery of baseline (100% of subjects), ataxia",baboons [6]; 100 mg/kg IG,2.5 h
same,"Recovery of baseline (100% of subjects), lip droop",baboons [6]; 100 mg/kg IG,3.5 h
same,"Recovery of baseline (100% of subjects), vomit",baboons [6]; 100 mg/kg IG,2.0 h
same,"Time to maximal effects, ataxia",baboons [6]; 100 mg/kg IG,0.5 h
same,"Time to maximal effects, lip droop",baboons [6]; 100 mg/kg IG,1.0 h
same,"Time to maximal effects, tremor/jerk",baboons [6]; 100 mg/kg IG,0.5 h
same,"Time to maximal effects, vomit",baboons [6]; 100 mg/kg IG,1 h and 1.0 h
same,"Time to maximal effect, ataxia",baboons [6]; 180 mg/kg,30 min
same,"Time to maximal effect, tremor/jerks",baboons [6]; 180 mg/kg,30 min
same,"Duration of effects in ≥50% of subjects, ataxia",baboons [6]; 180 mg/kg IG,4 h and 4.0 h
same,"Duration of effects in ≥50% of subjects, lip droop",baboons [6]; 180 mg/kg IG,2.5 h
same,"Duration of effects in ≥50% of subjects, tremor/jerk",baboons [6]; 180 mg/kg IG,5 h and 5.0 h
same,"Duration of effects in ≥50% of subjects, vomit",baboons [6]; 180 mg/kg IG,1.0 h
same,"Number of subjects at maximal effect, ataxia",baboons [6]; 180 mg/kg IG,4/4
same,"Number of subjects at maximal effect, lip droop",baboons [6]; 180 mg/kg IG,4/4
same,"Number of subjects at maximal effect, tremor/jerk",baboons [6]; 180 mg/kg IG,4/4
same,"Number of subjects at maximal effect, vomit",baboons [6]; 180 mg/kg IG,4/4
same,"Recovery of baseline (100% of subjects), ataxia",baboons [6]; 180 mg/kg IG,6.0 h
same,"Recovery of baseline (100% of subjects), lip droop",baboons [6]; 180 mg/kg IG,6.0 h
same,"Recovery of baseline (100% of subjects), tremor/jerk",baboons [6]; 180 mg/kg IG,6.0 h
same,"Recovery of baseline (100% of subjects), vomit",baboons [6]; 180 mg/kg IG,2.0 h
same,"Time to maximal effects, ataxia",baboons [6]; 180 mg/kg IG,0.5 h
same,"Time to maximal effects, lip droop",baboons [6]; 180 mg/kg IG,0.5 h
same,"Time to maximal effects, tremor/jerk",baboons [6]; 180 mg/kg IG,0.5 h
same,"Time to maximal effects, vomit",baboons [6]; 180 mg/kg IG,1 h and 1.0 h
same,"Return to baseline for all observed behavioral effects, time postadministration",baboons [6],≤ 6 h
same,Duration to complete the fine-motor task compared to vehicle,"baboons [7]; 100 mg/kg, p<0.001",increased
same,Duration to complete the fine-motor task compared to vehicle,"baboons [7]; 180 mg/kg, p<0.001",increased
